In ChEMBL document CHEMBL3112547, “Surface plasmon resonance using the catalytic domain of soluble guanylate cyclase allows the detection of enzyme activators” (Bioorg Med Chem Lett, 2014):
Active and inactive are the calls of the source. The rule behind the calls is not given here.

Assays:
[1] = Solubility of the compound in assay buffer in presence of 5% DMSO; type: physicochemical
[2] = biological target: T1, Soluble guanylate cyclase alpha1/beta1 complex (Homo sapiens) (UniProt Q02153+Q02108); experiment: Activation of human recombinant sGC subunit alpha-1/beta-1 using GTP as substrate assessed as cGMP production measured per ng of protein at 100 uM treated prior to DEA/NO addition measured after 2 mins by radioimmunoassay in presence of Mg2+; type: protein-complex assay
[3] = biological target: T1, Soluble guanylate cyclase alpha1/beta1 complex (Homo sapiens); experiment: Binding affinity to sGC subunit alpha-1/beta-1 catalytic domain (unknown origin) assessed as occupancy relative to control; type: protein-complex assay
How it was run: (§1)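 Compounds at 100 μM in DMSO-containing running buffer, 25 °C. Injection and dissociation 30 s each, triplicate. Responses double-referenced, DMSO-corrected, control subtracted; occupancy is the fraction of immobilised sites bound, assuming 1:1 stoichiometry.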

[4] = biological target: T1, Soluble guanylate cyclase alpha1/beta1 complex (Homo sapiens); experiment: Binding affinity to sGC subunit alpha-1/beta-1 catalytic domain (unknown origin) at 100 uM after 30 seconds by SPR analysis; type: protein-complex assay; how it was run: as §1
[5] = biological target: T1, Soluble guanylate cyclase alpha1/beta1 complex (Homo sapiens); experiment: Binding affinity to full-length human recombinant sGC subunit alpha-1/beta-1 at 100 uM after 30 seconds by SPR analysis; type: protein-complex assay
How it was run: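 Compounds at 100 μM in running buffer (10 mM HEPES pH 7.4, 150 mM NaCl, 3 mM EDTA, 0.05% P20, 1 mM DTT, 10 mM MgCl2, 5% DMSO), 25 °C. Injection and dissociation 30 s each, triplicate.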

SMILES | solubility [1] | Activity [2] [pmol] | Occ [3] [%] | Activity [4] | Activity [5]
Nc1nc(-c2nn(Cc3ccccc3F)c3ncccc23)ncc1C1CC1 | Insoluble | – | – | – | –
NCc1noc(-c2c3ccccc3nn2Cc2ccc3c(c2)OCO3)n1 | – | 9.11 | 96 | – | –
O=C(O)CCCCN(CCc1ccccc1OCc1ccc(CCc2ccccc2)cc1)Cc1ccc(C(=O)O)cc1 | – | – | – | inactive | Active
CC(C)(C)OC(=O)NCc1noc(-c2nn(Cc3ccc4c(c3)OCO4)c3ccccc23)n1 | – | 15.6 | 40 | – | Active
Cc1ccc(Cn2nc(-c3nc(CN)no3)c3ccccc32)cc1 | – | 14.3 | 90 | – | Active
CC(=O)Nc1ccc(Cn2nc(-c3nc(CNC(=O)OC(C)(C)C)no3)c3ccccc32)cc1 | – | 2.23 | 62 | – | –
Cc1oncc1Cn1nc(-c2nc(CN)no2)c2ccccc21 | – | 9.09 | 34 | – | Active
CC(=O)n1nc(-c2nc(CN)no2)c2ccccc21 | – | 4.05 | 20 | – | –
NCc1noc(-c2c3ccccc3nn2Cc2cccc(Cl)c2)n1 | – | 2.08 | 94 | – | –
NCc1noc(-c2c3ccccc3nn2CCn2ccnc2)n1 | – | 2.72 | 28 | – | –
Cc1ccccc1Cn1nc(-c2nc(CN)no2)c2ccccc21 | – | 3.22 | 101 | – | Active
COc1ccc(Cn2nc(-c3nc(CN)no3)c3ccccc32)cc1 | – | 2.33 | 21 | inactive | inactive
